Assay results as given in ChEMBL document CHEMBL4130499, “Serendipitous discovery of potent human head and neck squamous cell carcinoma anti-cancer molecules: A fortunate failure of a rational molecular design” (Eur J Med Chem, 2017).
Calls of active or inactive are those of the source. No cut-off for these calls is given here.

Key:
Histone deacetylase = assay: Inhibition of HDAC in human HeLa nuclear extracts incubated for 60 mins using fluorometric substrate by fluorometric assay; type: protein assay
Outline: (§1)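 HeLa nuclear extract incubated with compound, assay buffer and acetyl-lysine fluorogenic HDAC substrate for 60 min at 37 °C. Lysine developer then added for a further 30 min at 37 °C. Fluorescence read at ex 370/em 450 nm. Water served as positive control and 20 µM TSA as inhibitor control.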

[1] = biological target: T1, Histone deacetylase (Homo sapiens) (UniProt Q13547+O15379+Q9UBN7+Q92769+Q9UQL6+Q8WUI4+Q9BY41+Q96DB2+P56524+Q9UKV0+Q969S8); assay: Inhibition of HDAC in human HN13 cells assessed as reduction in histone H3 acetylation incubated for 24 hrs by immunofluorescence assay; type: cell-based
Outline: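 HN13 on glass coverslips, overnight at 37 °C, then treated 24 h at 1 and 10 nM, TSA as positive control. Fixed in 4% paraformaldehyde, permeabilized with 0.5% Triton X-100, blocked in 3% BSA/PBS. Anti-AcH3 (lys9) primary 2 h, TRITC anti-rabbit 1 h, nuclear counterstain.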

[2] = Cytotoxicity in human HN6 cells assessed as reduction in cell viability incubated for 24 hrs by MTT assay; type: functional, cell-based; details: HN-6, 24 h
Outline: (§2)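 HNSCC lines (HN6, HN12, HN13) grown in DMEM with 10% fetal calf serum at 37 °C, 5% CO2, to 70–80% confluence. Seeded, after 24 h exposed to rising compound concentrations for a further 24 h. MTT (5 mg/mL in PBS) added, formazan dissolved in DMSO, absorbance read at 590 nm. IC50 in nM, mean of three independent triplicate experiments ± standard error.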

[3] = Cytotoxicity in human HN12 cells assessed as reduction in cell viability incubated for 24 hrs by MTT assay; type: functional, cell-based; details: HN12, 24 h; outline: as §2
WSU-HN13 [4] = assay: Cytotoxicity in human HN13 cells assessed as reduction in cell viability incubated for 24 hrs by MTT assay; type: functional, cell-based; details: WSU-HN13, 24 h; outline: as §2
184B5 = assay: Cytotoxicity in human 184B5 cells assessed as reduction in cell viability incubated for 24 hrs by MTT assay; type: cell-based; details: 184B5, 24 h
Outline: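 184B5 immortalized non-cancer breast epithelial cells; cytotoxicity over 24 h drug exposure, evaluated alongside the HNSCC lines; IC50 in nM taken as mean of three independent triplicate experiments ± standard error.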

[5] = Selectivity index, ratio of IC50 for cytotoxicity in human […] cells; type: toxicity, cell-based; details: HN13 cells and 184B5 cells, read-out: Ratio IC50
WSU-HN13 [6] = assay: Induction of PTEN protein expression in human HN13 cells incubated for 24 hrs by Western blot; type: functional, cell-based
Outline: (§3)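 HN13 cells treated 24 h with 1.0 or 10.0 nM compound versus vehicle controls. Lysed in Tris pH 7.5/SDS/β-mercaptoethanol with protease inhibitors at 4 °C, protein quantified by BCA. 30 μg loaded for SDS-PAGE, transferred to PVDF, blocked 1 h in 5% milk, probed for PTEN (and pS6) with GAPDH loading control. HRP chemiluminescent detection.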

WSU-HN13 [7] = assay: Induction of PTEN protein expression in human HN13 cells assessed as reduction in PI3K/Akt/mTOR signalling by measuring reduction in pS6 protein expression incubated for 24 hrs by Western blot; type: functional, cell-based; outline: as §3
[8] = biological target: T1, Histone deacetylase (Homo sapiens); assay: Inhibition of HDAC in human HN13 cells assessed as increase in histone H3 acetylation at 1 nM incubated for 24 hrs by Western blot
[9] = biological target: T1, Histone deacetylase (Homo sapiens); assay: Ratio of inhibition of HDAC in human HN13 cells assessed as increase in histone H3 acetylation to IC50 for inhibition of HDAC in human HeLa nuclear extracts
[10] = biological target: T1, Histone deacetylase (Homo sapiens); assay: Inhibition of HDAC in human HeLa nuclear extracts at 500 uM incubated for 60 mins using fluorometric substrate by fluorometric assay; type: protein assay; outline: as §1

Compound	IC50 (Histone deacetylase) [nM]	inhibition [1]	IC50 [2] [nM]	IC50 [3] [nM]	IC50 (WSU-HN13 [4]) [nM]	IC50 (184B5) [nM]	selectivity ratio [5]	Activity (WSU-HN13 [6])	Activity (WSU-HN13 [7])	inhibition [8]	Ratio [9]	inhibition [10] [%]
O=CN/N=C/c1ccc(NS(=O)(=O)c2ccc(-c3ccccc3)cc2)cc1O	292000	Dose-dependent effect	4.94	5.03	9.85	1840	> 186	Dose-dependent effect	Dose-dependent effect	Active	10	–
NC(=O)c1ccc(NS(=O)(=O)c2ccc(-c3ccccc3)cc2)cc1O	–	Dose-dependent effect	4.73	4.99	9.66	1960	> 200	Dose-dependent effect	Dose-dependent effect	Active	10	20
